# ABCB6 inh MLPCN: inhibitors of human ABC transporter ABCB6; Q9NP58; K562-ABCB6 porphyrin accumulation, flow cytometry, 1 h; hits give low values; fluorescence ratio to DMSO, % at 10 µM; 0.19% of 360,000 active; AID 602162;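 active = fluorescence ratio to DMSO below 75%, the collection mean minus 3 SD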;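 also: signal is porphyrin accumulated inside mitochondria; 100% equals median channel fluorescence of DMSO control wells; lower ratio means ABCB6 inhibition with less porphyrin fluorescence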
# FXN GAA850 act: increases GAA850 frataxin promoter reporter activity; activation, % at 6 µM; 0.56% of 360,000 active; HEK293 lucGAA850 FXN promoter luciferase reporter, 24 h; percent of 10 µM SAHA response; AID 540364;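 active = activation above the average of all compounds screened plus 3 SD, cutoff fixed separately per campaign, cut at about 7.5% in these data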;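 also: 0% = DMSO wells and 100% = 10 µM SAHA wells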
# AHR activator: human AHR activation; AID 2796; 2.5% of 320,000 active; P35869; activation, % at 5 µM; AHR-responsive luciferase reporter cells, luminescence; in the data active = activation above about 47%;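 also: 0% = vehicle wells and 100% = reference agonist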
# Target sequence (P35869 whole entry, looked up): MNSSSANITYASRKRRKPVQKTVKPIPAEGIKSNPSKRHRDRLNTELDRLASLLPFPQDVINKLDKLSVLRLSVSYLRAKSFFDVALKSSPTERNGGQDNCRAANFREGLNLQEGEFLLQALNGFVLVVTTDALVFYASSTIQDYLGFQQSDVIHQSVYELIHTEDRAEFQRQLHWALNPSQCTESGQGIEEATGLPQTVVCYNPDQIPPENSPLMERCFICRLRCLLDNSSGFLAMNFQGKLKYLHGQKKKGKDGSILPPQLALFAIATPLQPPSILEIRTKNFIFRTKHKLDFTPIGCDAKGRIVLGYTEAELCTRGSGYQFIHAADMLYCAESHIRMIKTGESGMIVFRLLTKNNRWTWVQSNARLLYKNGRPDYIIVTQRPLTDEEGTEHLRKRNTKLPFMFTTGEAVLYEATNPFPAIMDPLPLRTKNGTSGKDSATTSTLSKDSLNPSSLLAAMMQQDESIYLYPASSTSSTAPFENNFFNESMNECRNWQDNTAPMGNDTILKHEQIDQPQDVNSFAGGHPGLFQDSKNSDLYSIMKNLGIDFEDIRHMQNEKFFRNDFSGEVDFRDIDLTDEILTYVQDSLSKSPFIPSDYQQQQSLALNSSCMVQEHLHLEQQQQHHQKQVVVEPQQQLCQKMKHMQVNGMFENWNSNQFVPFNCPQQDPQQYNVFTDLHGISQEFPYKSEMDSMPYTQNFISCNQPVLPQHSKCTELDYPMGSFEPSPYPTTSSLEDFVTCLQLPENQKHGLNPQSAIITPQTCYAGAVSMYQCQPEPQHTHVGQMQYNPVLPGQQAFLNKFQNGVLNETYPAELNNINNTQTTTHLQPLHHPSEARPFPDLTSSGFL
# STAT3 act: activators of IL-6 induced STAT3 signaling; U3A cells, IL-6 STAT3-luciferase reporter, luminescence; 100% = signal with IL-6 EC80 alone; activation (% of control), % at 5.6 µM; 0.91% of 190,000 active;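 active = activation above the screen-wide mean of compound activation plus 3 SD, cut at about 130% in these data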;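 also: 0% = background luminescence of wells with medium and substrate only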
#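 Material: STAT3-luciferase reporter U3A cells. Controls: IL-6-treated wells, 100% activation. Read-out: % activation versus median of IL-6-stimulated wells. Probe or stimulus: IL-6 stimulus at 33 ng/mL final. Timing: compound 1 h, then IL-6 6 h at 37 °C. Signal: reporter luminescence signal.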
# AHR act cf: confirmation of human aryl hydrocarbon receptor activators. shares compounds with AHR activator. human cells, AHR-responsive luciferase reporter, luminescence. activation, % at 9 µM. 87% of 2,300 active. AID 2845; in the data active = activation above about 49%;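 also: HepG2 hepatoma cells carrying a DRE-driven firefly luciferase reporter; 0% = vehicle wells and 100% = reference agonist wells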
# PXR act counter: counter-screen for AHR activators: human PXR activators. shares compounds with AHR activator. cell-based PXR reporter, luciferase luminescence. activation, % at 11.6 µM. 88% of 2,300 active; in the data active = activation above about 11%;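 also: human hepatoma DPX-2 cells expressing full-length human PXR; 0% = DMSO and 100% = reference agonist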
# Active calls of the source: *; x = no result shown. Hits are enriched below; roughly 3.3% of the tested compounds scored in any of these assays.
SMILES,ABCB6 inh MLPCN,FXN GAA850 act,AHR activator,STAT3 act,AHR act cf,PXR act counter
O=c1oc2ccccc2n1CCc1ccccc1,81,1,94*,85,100*,34*
CCOc1nc(Nc2ccccc2F)nc(OCC)n1,103,6,7,x,x,x
Cn1c(-c2ccc(Cl)nc2)nc2cc(Cl)ccc21,98,2,0,x,x,x
Cc1ccc(NC(=O)c2ccsc2)cc1NS(C)(=O)=O,96,2,84*,x,95*,33*
COc1c(Cl)cc(Cl)cc1C(=O)Nc1ccccc1N1CCN(C(C)=O)CC1,94,1,1,91,x,x
Cc1c(C(=O)O/N=C(\N)c2ccccn2)cccc1[N+](=O)[O-],101,1,97*,x,92*,12*
COc1ccc(NS(=O)(=O)c2cccc(C(=O)NCC3(N(C)C)CCCCC3)c2)cc1,96,0,2,x,x,x
CCn1c2ccccc2c2nc3cc(OC)c(OC)cc3nc21,89,2,115*,66,96*,63*
O=C(Nc1ccccc1C(=O)N/N=C/c1ccco1)c1ccc(F)cc1,97,0,200*,101,111*,12*
CCc1ccc2[nH]c(C(=O)Nc3ccc(Br)c(C)n3)cc2c1,102,1,x,x,x,x
c1nc(NCc2ccc3c(c2)OCO3)c2cc(-c3ccc4c(c3)OCCO4)ccc2n1,94,1,16,x,x,x
O=C(CCN1C(=O)c2ccccc2C1=O)Nc1ccc(-c2cn3ccsc3n2)cc1,100,-4,102*,87,125*,25*
C=CCn1c(NC(=O)c2ccccc2)nc2ccccc21,97,1,87*,x,126*,33*
COc1cccc(-c2csc(N3CCN(C(=S)Nc4cccc(C)c4)CC3)n2)c1,96,2,13,94,x,x
Oc1ccc2ccccc2c1/C=N/c1nccs1,95,1,19,106,x,x
Cc1cc(C(=O)Nc2ccc3c(c2)OCO3)cs1,95,4,130*,111,90*,43*
CCNC(=O)C1(C)CCCN(C(=O)c2oc3ccccc3c2C)C1 (stereo not drawn),102,1,x,x,x,x
Cc1ccccc1NC(=O)c1ccccc1NC(=O)c1ccco1,95,2,26,101,x,x
CCCCC(=O)Nc1nc(C)c(-c2csc(Nc3cc(OC)ccc3OC)n2)s1,90,-4,85*,96,82*,58*
CC(C)(C)OC(=O)NCCCC[C@H](NC(=O)c1[nH]cnc1C(=O)N[C@@H](Cc1ccccc1)C(=O)OCc1ccccc1)C(=O)OC(C)(C)C,91,1,1,x,x,x
CC1CCCC(C)N1/N=C/C=C/c1ccccc1[N+](=O)[O-] (stereo not drawn),96,2,84*,107,109*,67*
Cc1ccc(-c2cc(C(=O)Nc3ccccn3)c3ccccc3n2)o1,106,-2,5,90,x,x
COc1cc(CNCc2ccc(C)cc2)cc(OC)c1OC,97,2,0,x,x,x
CCC(C)NS(=O)(=O)c1ccc(S(=O)(=O)N(CC(=O)Nc2ccccc2)CC2CCCO2)cc1 (stereo not drawn),103,2,0,105,x,x
O=C(N/N=C/c1ccc2c(c1)OCO2)c1ccc(Br)o1,93,6,175*,111,120*,22*
SMILES,ABCB6 inh MLPCN,FXN GAA850 act,AHR activator,STAT3 act,AHR act cf,PXR act counter
CNC(=O)C12N=CNN=C1N(C)C(=O)N2C (stereo not drawn),98,0,-3,92,x,x
O=C(Cc1cccs1)N1CCN(S(=O)(=O)c2ccc(Cl)c(C(F)(F)F)c2)CC1,98,1,0,x,x,x
O=C(Nc1cccnc1)Nc1ccc2c(c1)OCO2,94,2,85*,101,91*,16*
Cc1ccc2cc3c(NC(=O)c4cccnc4)nn(C)c3nc2c1,103,-1,114*,93,93*,14*
C=CCn1c(=O)c(C(=O)NC2CC2)c(O)c2cc(OC)c(OC)cc21,97,1,102*,x,44,30*
CCOc1ccc(N=NC2C(=O)N(C(N)=S)N=C2C)cc1 (stereo not drawn),93,2,118*,x,124*,22*
CCCCn1c(N)c(N(C)C(=O)c2cc3c(F)cccc3s2)c(=O)[nH]c1=O,93,1,2,x,x,x
CC(=O)Nc1ccc2nc(NC(=O)c3ccco3)sc2c1,103,4,119*,x,66*,18*
CCC(C)(C)n1nnnc1CN(Cc1ccco1)Cc1cc2cc3c(cc2[nH]c1=O)OCO3,102,0,107*,95,86*,147*
Cc1ccccc1Nc1nc(-c2ccccc2)c(C(=O)Nc2cccnc2)s1,106,2,81*,104,57*,65*
N#Cc1c(F)cccc1N1CCN(Cc2ccc3c(c2)OCO3)CC1,96,3,-3,x,x,x
CC(=O)N(c1ccc(Cl)cc1)c1nc(C)cc(C)c1C#N,96,3,102*,103,112*,110*
Cc1ccc(Cn2c(C3CCCN3c3nc(-c4ccc(F)cc4)cs3)nc3cc(C(F)(F)F)ccc32)cc1 (stereo not drawn),102,0,25,x,x,x
O=C(Nc1ccn(Cc2ccccc2)n1)c1ccc2c(c1)OCO2,96,2,112*,108,77*,43*
COc1ccc(Br)cc1C(=O)Nc1cccc(NC(=O)c2ccco2)c1,99,1,84*,82,98*,15*
COc1ccc(OC)c(NC(=O)c2sc3ncnc(N4CCN(c5ccccn5)CC4)c3c2C)c1,97,-2,-4,x,x,x
CCn1c(=O)c(C(=O)Nc2ncccc2C)c(O)c2ccccc21,101,3,111*,95,96*,26*
Cc1ccc(-c2nnn3c2nc(NCCc2ccc(S(N)(=O)=O)cc2)c2ccccc23)cc1,100,3,37,123,x,x
CCN1CCn2c3c(c4cc(Cl)ccc42)CCCC31 (stereo not drawn),104,2,118*,89,62*,48*
S=C(Nc1ccccc1)N1CCc2ccccc21,98,3,11,x,x,x
CCn1c2ccccc2c2cc(NC(=O)COc3ccccc3)ccc21,99,1,100*,107,89*,60*
